Drawing on ChEMBL document CHEMBL1137803, “A novel anti-HIV macrocyclic peptide from Palicourea condensata” (J Nat Prod, 2001), this text covers IC50 and EC50 for 1 molecule.

Where a SMILES comes first, the peptide text is derived from it. Bridges are numbered along the chain shown (N, C = ends).

One assay deals with CEM-SS. Put plainly: Cytotoxicity against human CEM-SS cells by XTT assay. Format: cell-based.
Assay [1] relates to Human immunodeficiency virus 1. Put plainly: Antiviral activity against HIV1 RF infected in human CEM-SS cells assessed as inhibition of virus induced cytopathic effect by XTT assay. Format: functional, organism-based. Particulars: Human immunodeficiency virus 1, RF. The procedure, abridged: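 HIV-1RF infection of CEM-SS, a human T-lymphoblastoid cell line, in vitro; inhibition of virus-induced cytopathic effects read out and reported as EC50 in µM.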

Consider `CC[C@H](C)[C@@H]1NC(=O)[C@H](C(C)C)NC(=O)[C@H](CCCNC(=N)N)NC(=O)[C@@H]2CSSC[C@@H]3NC(=O)[C@H]([C@@H](C)O)NC(=O)[C@@H]4CSSC[C@H](NC(=O)[C@H](Cc5ccccc5)NC(=O)[C@H]([C@@H](C)O)NC(=O)[C@@H]5CCCN5C(=O)[C@H](CC(=O)O)NC(=O)CNC(=O)[C@H](CC(N)=O)NC(=O)[C@H](CCCNC(=N)N)NC(=O)[C@H](CCCCN)NC(=O)[C@H](CSSC[C@H](NC(=O)[C@H](C(C)C)NC(=O)[C@@H]5CCCN5C1=O)C(=O)N[C@@H]([C@@H](C)O)C(=O)N[C@@H](Cc1ccc(O)cc1)C(=O)N[C@@H](CO)C(=O)N[C@@H](C)C(=O)N[C@@H](C)C(=O)N[C@@H](CC(C)C)C(=O)NCC(=O)N4)NC(=O)[C@H](CC(C)C)NC(=O)CNC(=O)[C@H](CC(=O)O)NC(=O)[C@H](CO)NC(=O)[C@H](CCCNC(=N)N)NC(=O)[C@H](CC(=O)O)NC(=O)[C@H](CC(=O)O)NC3=O)C(=O)NCC(=O)N[C@@H](CCC(=O)O)C(=O)N[C@@H]([C@@H](C)O)C(=O)N2` [PALICOUREIN] (cyclo(AALGCTCDDRSDGLCKRNGDPTFCGETCRVIPVCTYS); disulfide 5-24, 7-28, 15-34), for which the 50% inhibitory concentration (IC50) with CEM-SS stood at 1500 nM. Besides, in assay [1], the EC50 was 100 nM.
